Assay results: ChEMBL document CHEMBL3588789, “Synthesis and Pharmacokinetic Evaluation of Siderophore Biosynthesis Inhibitors for Mycobacterium tuberculosis” (J Med Chem, 2015)

system: not listed separately; assay: Inhibition of Mycobacterium tuberculosis MbtA expressed in Escherichia coli using [32P]PPi, ATP and salicylic acid incubated for 20 mins by liquid scintillation counting method; conditions: read-out: Ki(app)

SMILES	Ki [nM]
CCN(CC)CC.Nc1ncnc2c1ncn2[C@@H]1O[C@H](CNS(=O)(=O)NC(=O)c2ccccc2O)C[C@H]1F	3
CCN(CC)CC.Nc1ncnc2c1ncn2[C@@H]1O[C@H](CNS(=O)(=O)NC(=O)c2ccccc2O)[C@@H](O)[C@H]1O	3.7

system: Mycobacterium tuberculosis; assay: Antimicrobial activity against Mycobacterium tuberculosis H37Rv grown in GAS medium without ferric ammonium citrate at pH 6.6 incubated for 10 to 14 days by broth microdilution method; assay type: functional; conditions: not given

SMILES	MIC [µM]
CCN(CC)CC.Nc1ncnc2c1ncn2[C@@H]1O[C@H](CNS(=O)(=O)NC(=O)c2ccccc2O)C[C@H]1F	0.78
CCN(CC)CC.Nc1ncnc2c1ncn2[C@@H]1O[C@H](COS(=O)(=O)NC(=O)c2ccccc2O)[C@@H](O)[C@H]1O	0.39
CCN(CC)CC.Nc1ncnc2c1ncn2[C@@H]1O[C@H](CNS(=O)(=O)NC(=O)c2ccccc2O)[C@@H](O)[C@H]1O	0.19

system: not listed separately; assay: Ratio of MIC for antimicrobial activity against Mycobacterium tuberculosis H37Rv to KI)app) for inhibition of Mycobacterium tuberculosis MbtA expressed in Escherichia coli; conditions: not given

SMILES	Ratio
CCN(CC)CC.Nc1ncnc2c1ncn2[C@@H]1O[C@H](CNS(=O)(=O)NC(=O)c2ccccc2O)C[C@H]1F	260
CCN(CC)CC.Nc1ncnc2c1ncn2[C@@H]1O[C@H](CNS(=O)(=O)NC(=O)c2ccccc2O)[C@@H](O)[C@H]1O	51

system: HepG2; assay: Cytotoxicity against human HepG2 cells assessed as reduction in cell viability incubated for 48 hrs by MTT assay; assay type: cell-based; conditions: hepg2, 48 h
Method in brief: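 HepG2 cells (2.5–5.0 × 10^4 per well) in EMEM with 10% FBS, in triplicate. Final compound concentrations 1–200 μM diluted from 20 mM DMSO stocks. Controls were 1% DMSO and 1% Triton X-100. Incubated 48 h at 37 °C under 5% CO2.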

SMILES	CC50 [nM]
CCN(CC)CC.Nc1ncnc2c1ncn2[C@@H]1O[C@H](COS(=O)(=O)NC(=O)c2ccccc2O)[C@@H](O)[C@H]1O	> 200000
CCN(CC)CC.Nc1ncnc2c1ncn2[C@@H]1O[C@H](CNS(=O)(=O)NC(=O)c2ccccc2O)[C@@H](O)[C@H]1O	> 200000

system: not listed separately; assay: Cmax in BALB/c mouse; assay type: ADME, organism-based; conditions: in vivo

SMILES	Cmax [ng/mL]
CCN(CC)CC.Nc1ncnc2c1ncn2[C@@H]1O[C@H](COS(=O)(=O)NC(=O)c2ccccc2O)[C@@H](O)[C@H]1O	1200

system: not listed separately; assay: AUC in BALB/c mouse; assay type: ADME, organism-based; conditions: in vivo

SMILES	AUC [ng·h/mL]
CCN(CC)CC.Nc1ncnc2c1ncn2[C@@H]1O[C@H](COS(=O)(=O)NC(=O)c2ccccc2O)[C@@H](O)[C@H]1O	977

system: Liver; assay: Half life in mouse liver microsomes at 1 uM in presence of NADPH by LC-MS/MS method; assay type: ADME; conditions: not given
Method in brief: (§1)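 Liver microsomes (rat, mouse or pooled human, 0.5 mg/mL) in 100 mM potassium phosphate pH 7.4 with 10 mM MgCl2 and 1.0 μM compound. Preincubated, then NADPH added (water for control). Incubated 60 min at 37 °C. Acetonitrile quench, centrifugation, supernatant analysed by LC–MS/MS.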

SMILES	t1/2 [min]
CCN(CC)CC.Nc1ncnc2c1ncn2[C@@H]1O[C@H](COS(=O)(=O)NC(=O)c2ccccc2O)[C@@H](O)[C@H]1O	> 30

system: Liver microsome; assay: Half life in rat liver microsomes at 1 uM in presence of NADPH by LC-MS/MS method; assay type: ADME; conditions: not given; method in brief: as §1

SMILES	t1/2 [min]
CCN(CC)CC.Nc1ncnc2c1ncn2[C@@H]1O[C@H](COS(=O)(=O)NC(=O)c2ccccc2O)[C@@H](O)[C@H]1O	> 30

system: Liver microsome; assay: Half life in human liver microsomes at 1 uM in presence of NADPH by LC-MS/MS method; assay type: ADME; conditions: not given; method in brief: as §1

SMILES	t1/2 [min]
CCN(CC)CC.Nc1ncnc2c1ncn2[C@@H]1O[C@H](COS(=O)(=O)NC(=O)c2ccccc2O)[C@@H](O)[C@H]1O	> 30

system: not listed separately; assay: Solubility in water; assay type: physicochemical; conditions: buffer

SMILES	solubility [mg/mL]
CCN(CC)CC.Nc1ncnc2c1ncn2[C@@H]1O[C@H](COS(=O)(=O)NC(=O)c2ccccc2O)[C@@H](O)[C@H]1O	> 50

system: not listed separately; assay: Stability in pH 1 buffer solutions assessed as compound degradation after 24 hrs at 37 degC; assay type: physicochemical; conditions: read-out: Drug degradation
Method in brief: (§2)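 Compound held at pH 1 or pH 12 for 24 h at 37 °C, with degradation measured.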

SMILES	degraded at 24 h [%]
CCN(CC)CC.Nc1ncnc2c1ncn2[C@@H]1O[C@H](COS(=O)(=O)NC(=O)c2ccccc2O)[C@@H](O)[C@H]1O	< 5

system: not listed separately; assay: Stability in pH 12 buffer solutions assessed as compound degradation after 24 hrs at 37 degC; assay type: physicochemical; conditions: read-out: Drug degradation; method in brief: as §2

SMILES	degraded at 24 h [%]
CCN(CC)CC.Nc1ncnc2c1ncn2[C@@H]1O[C@H](COS(=O)(=O)NC(=O)c2ccccc2O)[C@@H](O)[C@H]1O	< 5

system: not listed separately; assay: AUC (0 to infinity) in Sprague-Dawley rat at 2.5 mg/kg, iv by LC-MS/MS method; assay type: ADME, organism-based; design: dose 2.5 mg/kg, route intravenous, time infinity; conditions: in vivo
Method in brief: (§3)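 Female Sprague-Dawley rats (250–274 g) with dual jugular/femoral vein catheters, 3 per compound, given a single 2.5 mg/kg bolus into the jugular catheter over 5 s, 3 days after oral dosing. Vehicle was 0.05% sodium carboxymethylcellulose or 25% hydroxypropyl-β-cyclodextrin in water. Femoral blood sampled at 0–480 min into K2EDTA. Plasma analysed by LC–MS/MS with an internal standard. Non-compartmental analysis.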

SMILES	AUC(0-inf) [ng·h/mL]
CCN(CC)CC.Nc1ncnc2c1ncn2[C@@H]1O[C@H](CNS(=O)(=O)NC(=O)c2ccccc2O)C[C@H]1F	16000
CCN(CC)CC.Nc1ncnc2c1ncn2[C@@H]1O[C@H](COS(=O)(=O)NC(=O)c2ccccc2O)[C@@H](O)[C@H]1O	8650
CCN(CC)CC.Nc1ncnc2c1ncn2[C@@H]1O[C@H](CNS(=O)(=O)NC(=O)c2ccccc2O)[C@@H](O)[C@H]1O	5070

system: not listed separately; assay: Clearance in Sprague-Dawley rat at 2.5 mg/kg, iv by LC-MS/MS method; assay type: ADME, organism-based; conditions: in vivo; method in brief: as §3

SMILES	clearance [mL/min/kg]
CCN(CC)CC.Nc1ncnc2c1ncn2[C@@H]1O[C@H](CNS(=O)(=O)NC(=O)c2ccccc2O)C[C@H]1F	2.6
CCN(CC)CC.Nc1ncnc2c1ncn2[C@@H]1O[C@H](COS(=O)(=O)NC(=O)c2ccccc2O)[C@@H](O)[C@H]1O	4.9
CCN(CC)CC.Nc1ncnc2c1ncn2[C@@H]1O[C@H](CNS(=O)(=O)NC(=O)c2ccccc2O)[C@@H](O)[C@H]1O	8.4

system: not listed separately; assay: Terminal half life in Sprague-Dawley rat at 2.5 mg/kg, iv by LC-MS/MS method; assay type: ADME, organism-based; conditions: in vivo, read-out: beta t1/2

SMILES	half-life [min]
CCN(CC)CC.Nc1ncnc2c1ncn2[C@@H]1O[C@H](CNS(=O)(=O)NC(=O)c2ccccc2O)C[C@H]1F	62
CCN(CC)CC.Nc1ncnc2c1ncn2[C@@H]1O[C@H](COS(=O)(=O)NC(=O)c2ccccc2O)[C@@H](O)[C@H]1O	11
CCN(CC)CC.Nc1ncnc2c1ncn2[C@@H]1O[C@H](CNS(=O)(=O)NC(=O)c2ccccc2O)[C@@H](O)[C@H]1O	10.6

system: not listed separately; assay: Cmax in Sprague-Dawley rat at 25 mg/kg, po by LC-MS/MS method; assay type: ADME, organism-based; design: dose 25 mg/kg, route oral; conditions: Sprague-Dawley, in vivo
Method in brief: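 Female Sprague-Dawley rats (250–274 g), catheterised, 3 per compound, dosed by oral gavage at 25 mg/kg from a 10 mg/mL solution. Femoral-vein blood taken at 0, 15, 30, 45, 60, 120, 240 and 480 min into K2EDTA. Plasma protein-precipitated with an internal standard and quantified by LC–MS/MS against standards in rat plasma. Parameters by non-compartmental analysis.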

SMILES	Cmax [ng/mL]
CCN(CC)CC.Nc1ncnc2c1ncn2[C@@H]1O[C@H](CNS(=O)(=O)NC(=O)c2ccccc2O)C[C@H]1F	560
CCN(CC)CC.Nc1ncnc2c1ncn2[C@@H]1O[C@H](COS(=O)(=O)NC(=O)c2ccccc2O)[C@@H](O)[C@H]1O	400
CCN(CC)CC.Nc1ncnc2c1ncn2[C@@H]1O[C@H](CNS(=O)(=O)NC(=O)c2ccccc2O)[C@@H](O)[C@H]1O	700

system: not listed separately; assay: AUC (0 to infinity) in Sprague-Dawley rat at 25 mg/kg, po by LC-MS/MS method; assay type: ADME, organism-based; design: dose 25 mg/kg, time infinity, route oral; conditions: Sprague-Dawley, in vivo

SMILES	AUC(0-inf) [ng·h/mL]
CCN(CC)CC.Nc1ncnc2c1ncn2[C@@H]1O[C@H](CNS(=O)(=O)NC(=O)c2ccccc2O)C[C@H]1F	3300
CCN(CC)CC.Nc1ncnc2c1ncn2[C@@H]1O[C@H](COS(=O)(=O)NC(=O)c2ccccc2O)[C@@H](O)[C@H]1O	1100

system: Rattus norvegicus; assay: Oral bioavailability in Sprague-Dawley rat at 25 mg/kg by LC-MS/MS method; assay type: ADME, organism-based; conditions: in vivo
Method in brief: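 Crossover in the same 3 female Sprague-Dawley rats: 25 mg/kg by oral gavage, then after a 3-day washout 2.5 mg/kg iv bolus. Serial femoral plasma quantified by LC–MS/MS. AUCs by non-compartmental analysis. Absolute bioavailability calculated individually for each rat from its oral and iv data.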

SMILES	F [%]
CCN(CC)CC.Nc1ncnc2c1ncn2[C@@H]1O[C@H](CNS(=O)(=O)NC(=O)c2ccccc2O)C[C@H]1F	2
CCN(CC)CC.Nc1ncnc2c1ncn2[C@@H]1O[C@H](COS(=O)(=O)NC(=O)c2ccccc2O)[C@@H](O)[C@H]1O	1.3
CCN(CC)CC.Nc1ncnc2c1ncn2[C@@H]1O[C@H](CNS(=O)(=O)NC(=O)c2ccccc2O)[C@@H](O)[C@H]1O	3.5

system: Caco-2; assay: Apparent permeability from apical to basolateral side in human Caco2 cells after 30 to 120 mins by HPLC method; assay type: ADME, cell-based; conditions: not given
Method in brief: (§4)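 Caco-2 cells (passage 50–70) grown 21 days on Transwell inserts, used only where TEER >300. Apical buffer pH 6.0, basolateral pH 7.4, 60 min preincubation. Compound dosed from a 20 mM DMSO stock with lucifer yellow on the donor side. Samples analysed by HPLC. Papp = (dQ/dt)/(A·C0) from cumulative sampling. Efflux ratio from B–A and A–B values.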

SMILES	Papp [×10⁻⁶ cm/s]
CCN(CC)CC.Nc1ncnc2c1ncn2[C@@H]1O[C@H](COS(=O)(=O)NC(=O)c2ccccc2O)[C@@H](O)[C@H]1O	1.23
CCN(CC)CC.Nc1ncnc2c1ncn2[C@@H]1O[C@H](CNS(=O)(=O)NC(=O)c2ccccc2O)[C@@H](O)[C@H]1O	1.23

system: Caco-2; assay: Apparent permeability from basolateral to apical side in human Caco2 cells after 30 to 120 mins by HPLC method; assay type: ADME, cell-based; conditions: not given; method in brief: as §4

SMILES	Papp [×10⁻⁶ cm/s]
CCN(CC)CC.Nc1ncnc2c1ncn2[C@@H]1O[C@H](COS(=O)(=O)NC(=O)c2ccccc2O)[C@@H](O)[C@H]1O	0.96
CCN(CC)CC.Nc1ncnc2c1ncn2[C@@H]1O[C@H](CNS(=O)(=O)NC(=O)c2ccccc2O)[C@@H](O)[C@H]1O	0.86

system: Caco-2; assay: Efflux ratio in human Caco2 cells after 30 to 120 mins by HPLC method; assay type: ADME, cell-based; conditions: not given; method in brief: as §4

SMILES	Ratio
CCN(CC)CC.Nc1ncnc2c1ncn2[C@@H]1O[C@H](COS(=O)(=O)NC(=O)c2ccccc2O)[C@@H](O)[C@H]1O	0.78

system: not listed separately; assay: Ratio of Cmax in Sprague-Dawley rat at 25 mg/kg, po to MIC for antimicrobial activity against Mycobacterium tuberculosis H37Rv; assay type: ADME, organism-based; conditions: in vivo
Method in brief: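 Female Sprague-Dawley rats (250–274 g, catheterised; 3 per compound) got a 25 mg/kg gavage dose from a 10 mg/mL solution. Plasma drawn 0–480 min was read by LC–MS/MS, and Cmax was taken by non-compartmental analysis. […] Cmax was divided by MIC.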

SMILES	Ratio
CCN(CC)CC.Nc1ncnc2c1ncn2[C@@H]1O[C@H](CNS(=O)(=O)NC(=O)c2ccccc2O)[C@@H](O)[C@H]1O	7
